Source: ChEMBL document CHEMBL3860041, “Synthesis, biological evaluation and molecular modeling study of some new methoxylated 2-benzylthio-quinazoline-4(3H)-ones as nonclassical antifolates” (Bioorg Med Chem Lett, 2016)

Legend:
Assay type in all cases: functional
[1] = Growth inhibition of human HL-60(TB) cells at 10 uM after 48 hrs by SRB assay relative to control; settings: HL-60, 48 h, read-out: GI
Summary of the method: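 NCI disease-oriented human tumour cell line screen: primary single-dose assay at 10 μM across the full 60-cell-line panel spanning nine tumour subpanels.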

[2] = Growth inhibition of human MOLT4 cells at 10 uM after 48 hrs by SRB assay relative to control; settings: MOLT-4, 48 h, read-out: GI
Summary of the method: (§1)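 NCI 60-cell-line panel, nine tumor subpanels; compounds tested at a single dose of 10 μM in the primary screen.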

[3] = Growth inhibition of human RPMI8226 cells at 10 uM after 48 hrs by SRB assay relative to control; settings: RPMI-8226, 48 h, read-out: GI; summary of the method: as §1
[4] = Growth inhibition of human SR cells at 10 uM after 48 hrs by SRB assay relative to control; settings: read-out: GI
Summary of the method: (§2)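 Primary screen across the full NCI 60 human tumour cell line panel, which covers nine tumour subpanels. A single dose of 10 μM was applied to each line, and growth was recorded for each cell line.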

[5] = Growth inhibition of human A549 cells at 10 uM after 48 hrs by SRB assay relative to control; settings: A549, 48 h, read-out: GI; summary of the method: as §1
[6] = Growth inhibition of human HOP62 cells at 10 uM after 48 hrs by SRB assay relative to control; settings: HOP-62, 48 h, read-out: GI; summary of the method: as §1
[7] = Growth inhibition of human HOP92 cells at 10 uM after 48 hrs by SRB assay relative to control; settings: HOP-92, 48 h, read-out: GI; summary of the method: as §1
[8] = Growth inhibition of human HCT15 cells at 10 uM after 48 hrs by SRB assay relative to control; settings: HCT-15, 48 h, read-out: GI; summary of the method: as §1
[9] = Growth inhibition of human HT-29 cells at 10 uM after 48 hrs by SRB assay relative to control; settings: HT-29, 48 h, read-out: GI; summary of the method: as §1
[10] = Growth inhibition of human KM12 cells at 10 uM after 48 hrs by SRB assay relative to control; settings: KM12, 48 h, read-out: GI; summary of the method: as §1
[11] = Growth inhibition of human SF268 cells at 10 uM after 48 hrs by SRB assay relative to control; settings: SF-268, 48 h, read-out: GI; summary of the method: as §1
[12] = Growth inhibition of human SF295 cells at 10 uM after 48 hrs by SRB assay relative to control; settings: SF-295, 48 h, read-out: GI; summary of the method: as §1
[13] = Growth inhibition of human M14 cells at 10 uM after 48 hrs by SRB assay relative to control; settings: M14, 48 h, read-out: GI; summary of the method: as §1
[14] = Growth inhibition of human SK-MEL-5 cells at 10 uM after 48 hrs by SRB assay relative to control; settings: SK-MEL-5, 48 h, read-out: GI; summary of the method: as §2
[15] = Growth inhibition of human IGROV1 cells at 10 uM after 48 hrs by SRB assay relative to control; settings: IGROV-1, 48 h, read-out: GI; summary of the method: as §1
[16] = Growth inhibition of human OVCAR4 cells at 10 uM after 48 hrs by SRB assay relative to control; settings: OVCAR-4, 48 h, read-out: GI; summary of the method: as §1
[17] = Growth inhibition of human OVCAR5 cells at 10 uM after 48 hrs by SRB assay relative to control; settings: OVCAR-5, 48 h, read-out: GI; summary of the method: as §1
[18] = Growth inhibition of human OVCAR8 cells at 10 uM after 48 hrs by SRB assay relative to control; settings: OVCAR-8, 48 h, read-out: GI; summary of the method: as §1
[19] = Growth inhibition of human SKOV3 cells at 10 uM after 48 hrs by SRB assay relative to control; settings: SK-OV-3, 48 h, read-out: GI; summary of the method: as §2
[20] = Growth inhibition of human 786-0 cells at 10 uM after 48 hrs by SRB assay relative to control; settings: 786-0, 48 h, read-out: GI; summary of the method: as §1
[21] = Growth inhibition of human UO31 cells at 10 uM after 48 hrs by SRB assay relative to control; settings: UO-31, 48 h, read-out: GI; summary of the method: as §2
[22] = Growth inhibition of human MCF7 cells at 10 uM after 48 hrs by SRB assay relative to control; settings: MCF7, 48 h, read-out: GI; summary of the method: as §1
[23] = Growth inhibition of human MDA-MB-231 cells at 10 uM after 48 hrs by SRB assay relative to control; settings: MDA-MB-231, 48 h, read-out: GI; summary of the method: as §1
Cancer cell lines [24] = assay: Potency index, ratio of 5-fluorouracil GI50 to compound GI50 for human renal cancer cells
Summary of the method: (§3)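 GI50 for each cell line came from NCI panel testing over a 5-log dose range, with 5-fluorouracil tested alongside as the reference drug. The index relates the 5-fluorouracil GI50 to the compound GI50 within each tumour subpanel.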

Cancer cell lines [25] = assay: Potency index, ratio of 5-fluorouracil GI50 to compound GI50 for human ovarian cancer cells; summary of the method: as §3
Cancer cell lines [26] = assay: Potency index, ratio of 5-fluorouracil GI50 to compound GI50 for human CNS cancer cells; summary of the method: as §3
[27] = Growth inhibition of human non-small cell lung cancer cells after 48 hrs by SRB assay; settings: Cancer cell lines
Summary of the method: (§4)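 Follow-up NCI panel testing over a 5-log dose range for each cell line. GI50, TGI and LC50 were monitored, with 5-fluorouracil run as the positive control. Values are grouped by tumour subpanel.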

[28] = Growth inhibition of human colon cancer cells after 48 hrs by SRB assay; settings: Cancer cell lines; summary of the method: as §4
[29] = Growth inhibition of human melanoma cells after 48 hrs by SRB assay; settings: Melanoma cell; summary of the method: as §4
[30] = Growth inhibition of human renal cancer cells after 48 hrs by SRB assay; settings: Cancer cell lines; summary of the method: as §4
[31] = Growth inhibition of human prostate cancer cells after 48 hrs by SRB assay; settings: Cancer cell lines; summary of the method: as §4
[32] = Growth inhibition of human breast cancer cells after 48 hrs by SRB assay; settings: Cancer cell lines; summary of the method: as §4
[33] = Growth inhibition of human NCI-H522 cells at 10 uM after 48 hrs by SRB assay relative to control; settings: NCI-H522, 48 h, read-out: GI; summary of the method: as §1

Work on `COc1cc(CSc2nc3ccc(Cl)cc3c(=O)n2Cc2ccccc2)cc(OC)c1OC` yielded an inhibition of growth at 10 µM [1] of 85.4%, an inhibition of growth at 10 µM [2] of 70.6% and an inhibition of growth at 10 µM [3] of 31.3%. The inhibition of growth at 10 µM [4] was 76.9%, the inhibition of growth at 10 µM [5] was 57.8% and the inhibition of growth at 10 µM [6] was 62.3%. It also gave an inhibition of growth at 10 µM [7] of 28.7%, an inhibition of growth at 10 µM [8] of 75.1% and an inhibition of growth at 10 µM [9] of 88.3%. The inhibition of growth at 10 µM [10] was 76.4%, the inhibition of growth at 10 µM [11] was 59.1% and the inhibition of growth at 10 µM [12] was 71.1%. The inhibition of growth at 10 µM [13] was 64.7%, the inhibition of growth at 10 µM [14] was 74.4% and the inhibition of growth at 10 µM [15] was 64.7%. The inhibition of growth at 10 µM [16] was 48%, the inhibition of growth at 10 µM [17] was 53.3% and the inhibition of growth at 10 µM [18] was 47.1%. The inhibition of growth at 10 µM [19] was 75.7%, the inhibition of growth at 10 µM [20] was 56.6% and the inhibition of growth at 10 µM [21] was 72.9%. The inhibition of growth at 10 µM [22] was 85.7%, the inhibition of growth at 10 µM [23] was 61.2% and the RatioGI50 (Cancer cell lines [24]) was 2 - 10. The RatioGI50 (Cancer cell lines [25]) was 2 - 10, the RatioGI50 (Cancer cell lines [26]) was 2 - 10 and the GI50 [27] was 5.5 µM. For the same molecule, the LC50 (concentration killing 50% of cells) [27] was 97.6 µM, the TGI [27] was 66.5 µM and the GI50 [28] was 3.1 µM. It also gave an LC50 [28] of 87.5 µM, a TGI [28] of 86.3 µM and a GI50 [29] of 4.4 µM. It also gave an LC50 [29] of 98.9 µM, a TGI [29] of 55.2 µM and a GI50 [30] of 4.4 µM. For the same molecule, the LC50 [30] was 96.5 µM, the TGI [30] was 52.3 µM and the GI50 [31] was 4 µM. It also gave an LC50 (concentration killing 50% of cells) [31] of over 100 µM, a TGI [31] of over 100 µM and a GI50 [32] of 3.3 µM. The LC50 [32] was over 100 µM and the TGI [32] was 59.1 µM.
For `COc1cc(CSc2nc3ccc(C)cc3c(=O)n2-c2ccccc2)cc(OC)c1OC`, the inhibition of growth at 10 µM [1] was 87.8%, the inhibition of growth at 10 µM [2] was 78.2% and the inhibition of growth at 10 µM [3] was 45.1%. The inhibition of growth at 10 µM [4] was 79.7%, the inhibition of growth at 10 µM [5] was 60.7% and the inhibition of growth at 10 µM [6] was 62.2%. The inhibition of growth at 10 µM [7] was 32.1%, the inhibition of growth at 10 µM [33] was 91.7% and the inhibition of growth at 10 µM [8] was 69.9%. It also gave an inhibition of growth at 10 µM [9] of 85.7%, an inhibition of growth at 10 µM [10] of 74.7% and an inhibition of growth at 10 µM [11] of 52.6%. The inhibition of growth at 10 µM [12] was 67.2%, the inhibition of growth at 10 µM [13] was 82.8% and the inhibition of growth at 10 µM [14] was 80%. It also gave an inhibition of growth at 10 µM [15] of 66.8%, an inhibition of growth at 10 µM [16] of 42.8% and an inhibition of growth at 10 µM [17] of 53.6%. It also gave an inhibition of growth at 10 µM [18] of 47.2%, an inhibition of growth at 10 µM [19] of 86.4% and an inhibition of growth at 10 µM [20] of 62.4%. It also gave an inhibition of growth at 10 µM [21] of 75.9%, an inhibition of growth at 10 µM [22] of 80.1% and an inhibition of growth at 10 µM [23] of 62.1%. It also gave a RatioGI50 (Cancer cell lines [24]) of 10, a RatioGI50 (Cancer cell lines [25]) of 10 and a RatioGI50 (Cancer cell lines [26]) of 10. It also gave a GI50 [27] of 3 µM, an LC50 (concentration killing 50% of cells) [27] of over 100 µM and a TGI [27] of 87 µM. For the same molecule, the GI50 [28] was 1.3 µM, the LC50 [28] was over 100 µM and the TGI [28] was 86.3 µM. It also gave a GI50 [29] of 3.9 µM, an LC50 [29] of over 100 µM and a TGI [29] of 82.2 µM. It also gave a GI50 [30] of 4.2 µM, an LC50 [30] of over 100 µM and a TGI [30] of 76.9 µM. It also gave a GI50 [31] of 3.4 µM, an LC50 (concentration killing 50% of cells) [31] of over 100 µM and a GI50 [32] of 2.3 µM. It also gave an LC50 [32] of over 100 µM and a TGI [32] of 84.3 µM.
